The test system of series [1] is Escherichia coli. As to the kind of experiment: Antimicrobial activity against Escherichia coli DH10B transfected with pBK-L3 expressing blaLUT-1 by Etest method in presence of 2 ug/ml clavulanic acid. Format: functional. To be noted: K-12 DH10B.
In series [2] the test system is Escherichia coli. As to the kind of experiment: Antimicrobial activity against Escherichia coli DH10B transfected with pBK-L3 expressing blaLUT-1 by Etest method. The format is functional. To be noted: K-12 DH10B.
In series [3] the test system is Pseudomonas luteola. As to the kind of experiment: Antimicrobial activity against Pseudomonas luteola expressing blaLUT-2 to blaLUT-6 by Etest method. The format is functional.
The subject of series [4] is Pseudomonas luteola. Nature of the series: Antimicrobial activity against Pseudomonas luteola expressing blaLUT-2 to blaLUT-6 by Etest method in presence of 2 ug/ml clavulanic acid. The format is functional.
Series [5] concerns Pseudomonas luteola. As to the kind of experiment: Antimicrobial activity against Pseudomonas luteola LAM expressing blaLUT-1 by Etest method. Format: functional.
Series [6] concerns Escherichia coli. As to the kind of experiment: Antimicrobial activity against Escherichia coli DH10B by Etest method. The format is functional. Conditions: K-12 DH10B.
Series [7] deals with Pseudomonas luteola. As to the kind of experiment: Antimicrobial activity against Pseudomonas luteola LAM expressing blaLUT-1 by Etest method in presence of 2 ug/ml clavulanic acid. The format is functional.
Series [8] concerns Escherichia coli. Nature of the series: Antimicrobial activity against Escherichia coli DH10B by Etest method in presence of 2 ug/ml clavulanic acid. Format: functional. Conditions: K-12 DH10B.
Series [9] concerns Pseudomonas luteola. Nature of the series: Antimicrobial activity against Pseudomonas luteola by disk diffusion method. Format: functional. In short, it runs like this:
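Disk diffusion panel of 32 antimicrobial drugs tested on P. luteola clinical isolates and the type strain. Isolates were identified by API-20 NE and by sequencing of PCR-amplified rrs and rpoB.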

The test system of series [10] is Escherichia coli. Nature of the series: microbe, parasite or virus in culture. To be noted: K-12 DH10B.
Series [11] relates to Escherichia coli. As to the kind of experiment: Antimicrobial activity against Escherichia coli DH10B by Etest method in presence of 4 ug/ml clavulanic acid. The format is functional. To be noted: K-12 DH10B.
Series [12] concerns Pseudomonas luteola. As to the kind of experiment: Antimicrobial activity against Pseudomonas luteola LAM expressing blaLUT-1 by Etest method in presence of 4 ug/ml clavulanic acid. The format is functional.
The subject of series [13] is Pseudomonas luteola. Nature of the series: Antimicrobial activity against Pseudomonas luteola expressing blaLUT-2 to blaLUT-6 by Etest method in presence of 4 ug/ml clavulanic acid. The format is functional.
Substrate in series [14]: CCN1CCN(C(=O)N[C@@H](C(=O)N[C@@H]2C(=O)N3[C@@H]2SC(C)(C)[C@@H]3C(=O)O)c2ccccc2)C(=O)C1=O
Nature of the series: (§1) Ratio of kcat/Km for Pseudomonas luteola LAM Beta-lactamase LUT-1. A digest of the protocol: (§2)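 LUT-1 was purified from E. coli DH5α(pBK-L3) grown for 18 h at 37°C in 2× yeast-tryptone broth with kanamycin 20 μg/ml and amoxicillin 32 μg/ml. Purification used Q Sepharose ion exchange, then Superose 12 gel filtration, with purity checked by SDS-PAGE. Km and kcat were determined by a computerized microacidimetric method, each three times, with coefficients of variation not exceeding 15%.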

Substrate in series [15]: CC(=O)OCC1=C(C(=O)O)N2C(=O)[C@@H](NC(=O)Cc3cccs3)[C@H]2SC1
The series is described as §1. In short, it runs like this:
as §2

Substrate in series [16]: CO/N=C(\C(=O)N[C@@H]1C(=O)N2C(C(=O)O)=C(COC(C)=O)CS[C@H]12)c1csc(N)n1
The description is as §1. A digest of the protocol: as §2

Substrate in series [17]: C[C@H]1[C@H](NC(=O)/C(=N\OC(C)(C)C(=O)O)c2csc(N)n2)C(=O)N1S(=O)(=O)O
Described as §1. In short, it runs like this: as §2

Substrate in series [18]: CC1(C)S[C@@H]2[C@H](NC(=O)Cc3ccccc3)C(=O)N2[C@H]1C(=O)O
The series is described as §1. In short, it runs like this: as §2

Substrate in series [19]: CC1(C)S[C@@H]2[C@H](NC(=O)[C@H](N)c3ccc(O)cc3)C(=O)N2[C@H]1C(=O)O
The description is as §1. A digest of the protocol:
as §2

Substrate in series [20]: CO/N=C(\C(=O)N[C@@H]1C(=O)N2C(C(=O)O)=C(COC(N)=O)CS[C@H]12)c1ccco1
The description is as §1. In short, it runs like this: as §2

Substrate in series [21]: CC1(C)S[C@@H]2[C@H](NC(=O)[C@H](C(=O)O)c3ccsc3)C(=O)N2[C@H]1C(=O)O
The series is described as §1. In short, it runs like this:
as §2

Substrate in series [22]: CC(C)(O/N=C(\C(=O)N[C@@H]1C(=O)N2C(C(=O)[O-])=C(C[n+]3ccccc3)CS[C@H]12)c1csc(N)n1)C(=O)O
The description is as §1. A digest of the protocol:
as §2

Substrate in series [23]: CCN1CCN(C(=O)N[C@@H](C(=O)N[C@@H]2C(=O)N3[C@@H]2SC(C)(C)[C@@H]3C(=O)O)c2ccccc2)C(=O)C1=O
Nature of the series: (§3) Activity of Pseudomonas luteola LAM Beta-lactamase LUT-1. A digest of the protocol:
as §2

Substrate in series [24]: CC(=O)OCC1=C(C(=O)O)N2C(=O)[C@@H](NC(=O)Cc3cccs3)[C@H]2SC1
The description is as §3. In short, it runs like this:
as §2

Substrate in series [25]: CO/N=C(\C(=O)N[C@@H]1C(=O)N2C(C(=O)O)=C(COC(C)=O)CS[C@H]12)c1csc(N)n1
Described as §3. In short, it runs like this: as §2

Substrate in series [26]: C[C@H]1[C@H](NC(=O)/C(=N\OC(C)(C)C(=O)O)c2csc(N)n2)C(=O)N1S(=O)(=O)O
The series is described as §3. A digest of the protocol:
as §2

Substrate in series [27]: CC1(C)S[C@@H]2[C@H](NC(=O)Cc3ccccc3)C(=O)N2[C@H]1C(=O)O
The description is as §3. In short, it runs like this:
as §2

Substrate in series [28]: CC1(C)S[C@@H]2[C@H](NC(=O)[C@H](N)c3ccc(O)cc3)C(=O)N2[C@H]1C(=O)O
The description is as §3. In short, it runs like this:
as §2

Substrate in series [29]: CO/N=C(\C(=O)N[C@@H]1C(=O)N2C(C(=O)O)=C(COC(N)=O)CS[C@H]12)c1ccco1
Described as §3. A digest of the protocol:
as §2

Substrate in series [30]: CC1(C)S[C@@H]2[C@H](NC(=O)[C@H](C(=O)O)c3ccsc3)C(=O)N2[C@H]1C(=O)O
Described as §3. A digest of the protocol: as §2

Substrate in series [31]: CC(C)(O/N=C(\C(=O)N[C@@H]1C(=O)N2C(C(=O)[O-])=C(C[n+]3ccccc3)CS[C@H]12)c1csc(N)n1)C(=O)O
The description is as §3. A digest of the protocol: as §2

In brackets after ≈: the same amount, converted by molar mass. Activity calls are given as the source filed them. The rule behind the calls is not given here.

Turning to `CC1(C)S[C@@H]2[C@H](NC(=O)[C@H](C(=O)O)c3ccsc3)C(=O)N2[C@H]1C(=O)O` [TICARCILLIN], the MIC in [1] is 16 µg/mL; in series [2] it was 256 µg/mL (≈ 666 µM); in series [3] it was 8 µg/mL (≈ 20.8 µM); in series [4] it was 2 µg/mL; in [5], 8 µg/mL (≈ 20.8 µM); in series [6], 2 µg/mL (≈ 5.2 µM). The MIC was 4 µg/mL in [7] and 2 µg/mL in [8].
Turning to `O=C(N[C@H](CO)[C@H](O)c1ccc([N+](=O)[O-])cc1)C(Cl)Cl`, the outcome in series [5] was inactive.
In the case of `Cn1nnnc1SCC1=C(C(=O)O)N2C(=O)[C@@H](NC(=O)[C@H](O)c3ccccc3)[C@H]2SC1`, the result in series [9] was inactive.
Regarding `CC(C)(O/N=C(\C(=O)N[C@@H]1C(=O)N2C(C(=O)[O-])=C(C[n+]3ccccc3)CS[C@H]12)c1csc(N)n1)C(=O)O` [CEFTAZIDIME], the MIC is 0.5 µg/mL (≈ 0.915 µM) in series [10]; 1 µg/mL (≈ 1.83 µM) in series [2]; 0.5 µg/mL (≈ 0.915 µM) in series [3]; 0.5 µg/mL (≈ 0.915 µM) in series [5]; 0.125 µg/mL (≈ 0.229 µM) in series [6]; 0.25 µg/mL in series [11]. The MIC in [12] and in series [13] was 0.25 µg/mL in each case.
On to `CO/N=C(\C(=O)N[C@@H]1C(=O)N2C(C(=O)O)=C(COC(C)=O)CS[C@H]12)c1csc(N)n1` [CEFOTAXIME], for which the MIC in series [10] is 0.06 µg/mL (≈ 0.132 µM); in [2], 1 µg/mL (≈ 2.2 µM); in series [3] it was 2 µg/mL (≈ 4.39 µM); in series [5] it was 1 µg/mL (≈ 2.2 µM); in series [6], less than 0.06 µg/mL; in series [11] it was less than 0.06 µg/mL. For the same molecule, the MIC in series [12] and in series [13] was 1 µg/mL in each case.
Take `COc1cc(Cc2cnc(N)nc2N)cc(OC)c1OC`: the outcome in series [9] was inactive.
`C[C@H]1[C@H](NC(=O)/C(=N\OC(C)(C)C(=O)O)c2csc(N)n2)C(=O)N1S(=O)(=O)O` [AZTREONAM]: the MIC was determined as 2 µg/mL (≈ 4.59 µM) in series [2], 4 µg/mL (≈ 9.19 µM) in series [3] and 2 µg/mL (≈ 4.59 µM) in series [5].

B1: Beta-lactamase (Pseudomonas luteola), Q670S6 (protein)
chain: MNVILNRRTFLLASAVVSASYSLGTLAGANRDDASFQDRLAKLEQQLNGRLGVCAIDTANGAQLGYRANERFAMNSTFKVMLASAFLARSQDEPGLLEERLTYTRADLVTYSPVTEKHVSTGMTVAELCAAGIQYSDNTAANVLMKKLGGPEAVTAFARSIGDTHFRLDRWETELNSAIPGDPRDTSTPQAMAMSLQRLALGDMLAADKQHQLQAWLKGNTTGGKRIRAGVPAGWQVGDKTGTGDYGSANDVAILWPPRRAPVVLALYSALENQQAEARNDVLADAARIVAEWVTG
As for B1, the catalytic efficiency (kcat/Km) in [14] was 1.14e+06 M⁻¹ s⁻¹; in series [15], 2.59e+07 M⁻¹ s⁻¹; in series [16], 5.25e+06 M⁻¹ s⁻¹; in series [17] it was 40000 M⁻¹ s⁻¹; in [18], 3.87e+06 M⁻¹ s⁻¹; in series [19], 1.05e+06 M⁻¹ s⁻¹. Moreover, the figures for the kcat/Km in series [20], in series [21] and in [22] were 1.19e+07 M⁻¹ s⁻¹, 360000 M⁻¹ s⁻¹ and 40000 M⁻¹ s⁻¹, respectively. The Km is 7 µM in series [23]; 21 µM in series [24]; 86 µM in series [25]; 40 µM in series [26]; 8 µM in series [27]; 20 µM in series [28]. For the same molecule, the results for the Km in [29], in [30] and in series [31] were 24 µM, 14 µM and 35 µM, respectively. The kcat in series [23] came to 8 s⁻¹; in [24] it was 543 s⁻¹; in series [25] it was 452 s⁻¹; in [26] it was 1.5 s⁻¹; in series [27], 31 s⁻¹; in series [28], 21 s⁻¹. The kcat in series [29] was 286 s⁻¹; in series [30], 5 s⁻¹; in series [31], 1.3 s⁻¹.

The values above are taken from ChEMBL document CHEMBL1212770, “Molecular and biochemical characterization of the natural chromosome-encoded class A beta-lactamase from Pseudomonas luteola” (Antimicrob Agents Chemother, 2010).
